Published values from different studies.
Protocols differ between the studies behind these lines.
PRKACA: cAMP-dependent protein kinase catalytic subunit alpha (PRKACA, Bos taurus, UniProt P00517)
KMT5A: N-lysine methyltransferase KMT5A (KMT5A, Homo sapiens, UniProt Q9NQR1)
LATS1: Serine/threonine-protein kinase LATS1 (LATS1, Homo sapiens, UniProt O95835)
HTR3A: 5-hydroxytryptamine receptor 3A (HTR3A, Homo sapiens, UniProt P46098)

SMILES | target | effect on | mode | method | cell line | tested at | inhibition
Cc1ccc(Nc2nccc(N(C)c3ccc4c(C)n(C)nc4c3)n2)cc1S(N)(=O)=O | PRKACA | enzyme activity | inhibitor | – | – | 0.3 µM | -7%
COc1cc(NC(C)=O)c(Cl)cc1C(=O)Nc1nccs1 | Cholecystokinin receptor type A (CCKAR, Homo sapiens, UniProt P32238) | cell-free assay | – | – | – | 10 µM | -9.3%
Ic1cccc2cnccc12 | Nicotinamide phosphoribosyltransferase (NAMPT, Homo sapiens, UniProt P43490) | enzyme activity | inhibitor | – | – | 10 µM | -2%
CN(C)C1CCN(CC#Cc2nn(C3CCCC3)c3nc(NCc4ccccc4)ncc23)C1 (centres unmarked) | Dual specificity mitogen-activated protein kinase kinase 6 (MAP2K6, Homo sapiens, UniProt P52564) | enzyme activity | inhibitor | FRET | – | 10 µM | 8%
O=C1c2c(O)cccc2Cc2cccc(O)c21 | KMT5A | cell-free assay | – | – | – | 10 µM | 19%
Cn1cnc(Br)c1C1=CN(c2ncnc3[nH]cnc23)CCS1 | LATS1 | enzyme activity | inhibitor | radiometric | – | 2 µM | 97.3%
CCCCC(CC)CNC(=N)NC(=N)NCCCCCCNC(=N)NC(=N)NCC(CC)CCCC (centres unmarked) | KMT5A | cell-free assay | – | – | – | 10 µM | 34%
O=C(c1ccc(F)cc1)N(Cc1ccccc1)C1CCCCC1 | HTR3A | ligand displacement | – | – | – | 10 µM | -1%
CSCCC(NC=O)C(=O)NC(C)C(=O)O (centres unmarked) | KMT5A | cell-free assay | – | – | – | 10 µM | 33%
CCN1CCN(Cc2ccc(NC(=O)c3ccc(C)c(Oc4ccnc5[nH]ccc45)c3)cc2C(F)(F)F)CC1 | Receptor-interacting serine/threonine-protein kinase 4 (RIPK4, Homo sapiens, UniProt P57078) | target engagement in cells | inhibitor | chemoproteomics | A-375 | 5 µM | -11.6%
COC(=O)/C=C\C(=O)Nc1cc2ccc(O)cc2oc1=O | Histone acetyltransferase p300 (EP300, Homo sapiens, UniProt Q09472) | enzyme activity | inhibitor | radiometric | – | 50 µM | > 90%
O=C(Oc1cc(O)cc2c1C[C@@H](OC(=O)c1cc(O)c(O)c(O)c1)[C@@H](c1cc(O)c(O)c(O)c1)O2)c1cc(O)c(O)c(O)c1 | KMT5A | cell-free assay | – | – | – | 10 µM | 6%
COc1cc2ncnc(Nc3ccc(Oc4ccccc4)cc3C)c2cc1OC | Protein kinase C beta type (PRKCB, Homo sapiens, UniProt P05771) | enzyme activity | inhibitor | – | – | 1 µM | 7%
CCN(CC)CCNC(=O)c1c(C)[nH]c(/C=C2\C(=O)Nc3ccc(F)cc32)c1C | PRKACA | enzyme activity | inhibitor | – | – | 10 µM | 1%
COc1ccc(C(=O)c2coc3c2C(=O)C(=O)C=C3)cc1 | Peptide deformylase, mitochondrial (Homo sapiens, UniProt Q9HBH1) | enzyme activity | inhibitor | – | – | 100 µM | ≥ 100%
CN(C)c1ccc(C(=C2C=CC(=[N+](C)C)C=C2)c2ccc(N(C)C)cc2)cc1 | KMT5A | cell-free assay | – | – | – | 10 µM | 97%
O=C(O)c1ncccc1O | Neutrophil collagenase (MMP8, Homo sapiens, UniProt P22894) | enzyme activity | inhibitor | fluorescence | – | 1 mM | ~50%
CCN1CCN(Cc2ccc(NC(=O)c3ccc(C)c(/C=C/c4cnc5[nH]ccc5c4OC)c3)cc2C(F)(F)F)CC1 | Serine/threonine-protein kinase greatwall (MASTL, Homo sapiens, UniProt Q96GX5) | target engagement in cells | inhibitor | chemoproteomics | A-375 | 5 µM | -18.6%
COc1cc(-c2cc(-c3ccc(N4CCNCC4)cc3)cnc2N)cc(OC)c1OC | Tyrosine-protein kinase ABL1 (ABL1, Homo sapiens, UniProt P00519, E255K) | enzyme activity | inhibitor | – | – | 1 µM | 94%
O=C(O)c1cc(O)c2c(c1)[C@H]([C@H]1c3cc(C(=O)O)cc(O)c3C(=O)c3c(O[C@@H]4O[C@H](CO)[C@@H](O)[C@H](O)[C@H]4O)cccc31)c1cccc(O[C@@H]3O[C@H](CO)[C@@H](O)[C@H](O)[C@H]3O)c1C2=O | KMT5A | cell-free assay | – | – | – | 10 µM | 23%
Oc1cccc(Nc2nc(-c3ccc(F)cc3F)cs2)c1 | HTR3A | ligand displacement | – | radioligand | – | 10 µM | 0.9%
O=C(O[C@@H]1Cc2c(O)cc(O)cc2O[C@@H]1c1cc(O)c(=O)c2c(O)c(O)cc([C@H]3Oc4cc(O)cc(O)c4C[C@H]3OC(=O)c3cc(O)c(O)c(O)c3)c2c1)c1cc(O)c(O)c(O)c1 | KMT5A | cell-free assay | – | – | – | 10 µM | 26%
COc1cc(-c2cc(-c3ccc(N4CCNCC4)cc3)cnc2C)cc(OC)c1OC | LATS1 | enzyme activity | inhibitor | – | – | 0.1 µM | 4%
CCN(c1cc(C#CCN2CCOCC2)cc(C(=O)NCc2c(C)cc(C)[nH]c2=O)c1C)[C@H]1CC[C@H](N(C)CCOC)CC1 | Protein arginine N-methyltransferase 6 (PRMT6, Homo sapiens, UniProt Q96LA8) | enzyme activity | inhibitor | – | – | 1 µM | 6%
O=c1c(-c2cc(O)c(O)c(O)c2)coc2cc(O)c(O)c(O)c12 | KMT5A | cell-free assay | – | – | – | 10 µM | 9%
Cn1cncc1C1=CN(c2ncnc3[nH]cnc23)CCS1 | LATS1 | enzyme activity | inhibitor | radiometric | – | 2 µM | 96.1%
